# Tested on: KRAS2 G12D RNA
# Assay: CD thermal melting of TO-PNA-peptide:RNA duplexes
# Type: binding
# Method in brief: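 Gel-purified synthetic RNA 20mers were annealed with the test compound at 1 μM each (final) in sodium phosphate, 1.0 M NaCl, 5 mM EDTA, pH 7.2, by heating at 95 °C for 10 min and then cooling for 10 min. CD at 265 nm was tracked over a 25→95 °C ramp at 0.5 °C/min, with baseline slopes subtracted. Tm was taken as the first-derivative maximum (two-state model); n = 3, ± SD.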
substance,measurement,value
GCCATOTCAGCTCC-AEEA-D(Cys-Ser-Lys-Cys) (disulfide) [TO2],Tm decrease relative to TO1 (12mer) KRAS2 G12D duplex,2 °C
